This is an account of results in ChEMBL document CHEMBL1126849, “Synthesis of A-ring fluorinated derivatives of (17 alpha,20E/Z)-[125I]iodovinylestradiols: effect on receptor binding and receptor-mediated target tissue uptake” (J Med Chem, 1993).

Molecules are shown by their SMILES.

One test deals with T1, Estrogen receptor (Mus musculus) (UniProt O08537+P19785). Description: Relative binding affinity (RBA) against murine cytoplasmic estrogen receptor incubated at 0-4 degree Celsius for 18 hours. In kind it is protein assay. A digest of the protocol: (§1)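 Competitive binding on murine uterine cytoplasmic extract with 20 nM [3H]estradiol and competitor steroids at 2 nM–20 μM, incubated 18 h at 0–4 °C. RBA = 100 × ratio of […] concentration giving 50% competition for specific binding. Mean of three experiments with SD.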
T1 sequence (O08537 whole entry, looked up): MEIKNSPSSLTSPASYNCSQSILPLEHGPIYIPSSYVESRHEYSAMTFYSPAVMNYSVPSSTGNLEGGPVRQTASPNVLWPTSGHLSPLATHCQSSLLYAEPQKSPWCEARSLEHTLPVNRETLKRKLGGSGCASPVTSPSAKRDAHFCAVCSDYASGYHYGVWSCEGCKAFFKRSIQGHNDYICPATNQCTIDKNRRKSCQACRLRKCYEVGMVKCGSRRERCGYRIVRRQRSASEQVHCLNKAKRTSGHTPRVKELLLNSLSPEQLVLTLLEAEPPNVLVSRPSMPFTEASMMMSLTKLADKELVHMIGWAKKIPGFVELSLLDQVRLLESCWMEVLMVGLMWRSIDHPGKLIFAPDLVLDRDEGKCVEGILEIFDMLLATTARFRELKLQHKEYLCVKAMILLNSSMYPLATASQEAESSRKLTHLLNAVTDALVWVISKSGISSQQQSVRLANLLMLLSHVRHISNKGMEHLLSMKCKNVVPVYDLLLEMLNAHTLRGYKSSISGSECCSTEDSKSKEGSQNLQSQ
T1 sequence (P19785 whole entry, looked up): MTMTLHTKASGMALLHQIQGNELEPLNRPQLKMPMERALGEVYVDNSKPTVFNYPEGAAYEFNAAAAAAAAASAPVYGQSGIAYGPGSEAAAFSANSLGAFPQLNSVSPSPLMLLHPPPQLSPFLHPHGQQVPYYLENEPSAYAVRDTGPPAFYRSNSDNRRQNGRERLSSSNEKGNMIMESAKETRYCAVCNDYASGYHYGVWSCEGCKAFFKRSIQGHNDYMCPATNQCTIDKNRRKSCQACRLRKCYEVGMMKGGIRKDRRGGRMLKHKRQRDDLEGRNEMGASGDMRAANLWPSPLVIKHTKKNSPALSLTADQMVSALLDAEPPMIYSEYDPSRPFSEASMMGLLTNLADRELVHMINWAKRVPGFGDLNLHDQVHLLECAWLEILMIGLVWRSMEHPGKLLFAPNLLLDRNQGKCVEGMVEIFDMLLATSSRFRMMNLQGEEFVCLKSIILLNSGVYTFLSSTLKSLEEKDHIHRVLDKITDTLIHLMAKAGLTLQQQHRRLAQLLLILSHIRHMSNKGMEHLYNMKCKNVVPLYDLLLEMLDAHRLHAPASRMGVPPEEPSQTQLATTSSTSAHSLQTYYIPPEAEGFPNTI
For the compound `C=C[C@]1(O)CC[C@H]2[C@@H]3CCc4cc(O)ccc4[C@H]3[C@@H](OC)C[C@@]21C`, the RBA stood at 15.3.

Compound `CO[C@H]1C[C@@]2(C)[C@@H](CC[C@@]2(O)/C=C/I)[C@@H]2CCc3cc(O)ccc3[C@H]21` yielded an RBA of 27.7.

Compound `C=C[C@]1(O)CC[C@H]2[C@@H]3[C@H](C)Cc4cc(O)ccc4[C@H]3CC[C@@]21C` yielded an RBA of 73.1.

Compound `C=C[C@]1(O)CC[C@H]2[C@@H]3[C@H](C)Cc4c(ccc(O)c4F)[C@H]3CC[C@@]21C` yielded an RBA of 62.4.

Take `C[C@]12CC[C@@H]3c4ccc(O)cc4CC[C@H]3[C@@H]1CC[C@@]2(O)/C=C\I`: the RBA was determined as 46.7.

In turn, `C=C[C@]1(O)CC[C@H]2[C@@H]3CCc4c(ccc(O)c4F)[C@H]3CC[C@@]21C` gave an RBA of 119.

In turn, `C=C[C@]1(O)CC[C@H]2[C@@H]3CCc4cc(O)c(F)cc4[C@H]3CC[C@@]21C` registered an RBA of 64.3.

As for `C=C[C@]1(O)CC[C@H]2[C@@H]3CCc4c(ccc(O)c4F)[C@H]3[C@@H](OC)C[C@@]21C`, the RBA was determined as 16.7.

Compound `C=C[C@]1(O)CC[C@H]2[C@@H]3[C@H](C)Cc4cc(O)c(F)cc4[C@H]3CC[C@@]21C` registered an RBA of 33.3.

Consider `C=C[C@]1(O)CC[C@H]2[C@@H]3CCc4cc(O)c(F)cc4[C@H]3[C@@H](OC)C[C@@]21C`, for which the RBA was found to be 15.9.

`C[C@]12CC[C@@H]3c4ccc(O)cc4CC[C@H]3[C@@H]1CC[C@@]2(O)/C=C/I` had an RBA of 39.7.

In turn, `CO[C@H]1C[C@@]2(C)[C@@H](CC[C@@]2(O)/C=C\I)[C@@H]2CCc3cc(O)ccc3[C@H]21` displayed an RBA of 32.

`C[C@@H]1Cc2cc(O)ccc2[C@H]2CC[C@@]3(C)[C@@H](CC[C@@]3(O)/C=C/I)[C@H]12` gave an RBA of 43.2.

Compound `C[C@@H]1Cc2cc(O)ccc2[C@H]2CC[C@@]3(C)[C@@H](CC[C@@]3(O)/C=C\I)[C@H]12` gave an RBA of 44.9.

The target of the next test is T1, Estrogen receptor (Mus musculus). The test can be described thus: Relative binding affinity (RBA) for murine cytoplasmic estrogen receptor at 25 degree C for 2 hr. The test is classed as protein assay. A digest of the protocol:
(§2)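 Murine uterine cytoplasmic extract incubated 2 h at 4 °C or at 25 °C with 20 nM [3H]estradiol and competitors at 2 nM–20 μM. RBA is taken as 100 × the ratio of competitor to unlabeled estradiol concentration needed for 50% competition of specific [3H]estradiol binding.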
In turn, `C#C[C@]1(O)CC[C@H]2[C@@H]3CCc4c(ccc(O)c4F)[C@H]3CC[C@@]21C` yielded an RBA of 166.

Another test shares this target. Description: Relative binding affinity (RBA) for murine cytoplasmic estrogen receptor at 4C for 18 hr. The test is classed as protein assay. A digest of the protocol:
as §1
In the case of `C#C[C@]1(O)CC[C@H]2[C@@H]3CCc4c(ccc(O)c4F)[C@H]3CC[C@@]21C`, the RBA is 119.

The next test shares this target. Description: Relative binding affinity (RBA) for murine cytoplasmic estrogen receptor at 4C for 2 hr. The test is classed as protein assay. A digest of the protocol: as §2
`C#C[C@]1(O)CC[C@H]2[C@@H]3CCc4c(ccc(O)c4F)[C@H]3CC[C@@]21C` showed an RBA of 80.
